Laboratory results: ChEMBL document CHEMBL1134817, “Mixed kappa agonists and mu agonists/antagonists as potential pharmacotherapeutics for cocaine abuse: synthesis and opioid receptor binding affinity of N-substituted derivatives of morphinan” (Bioorg Med Chem Lett, 2001)

What was measured:
Mu-type opioid receptor = Mu-type opioid receptor (Cavia porcellus, UniProt P97266); assay: Binding affinity towards Opioid receptor mu 1 in guinea pig brain membranes using [3H]DAMGO as radioligand; type: cell membranes, Membrane
Chain of Mu-type opioid receptor (P97266 whole entry): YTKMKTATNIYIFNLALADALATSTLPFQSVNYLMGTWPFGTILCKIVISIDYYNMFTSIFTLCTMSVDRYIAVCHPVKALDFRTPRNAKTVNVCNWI
Summary of the method: (§1)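 Competitive displacement binding on guinea pig brain membranes. Each receptor was labelled with its own tritiated radioligand: [³H]DAMGO (μ agonist) for μ, [³H]naltrindole (δ antagonist) for δ, and [³H]U69593 (κ agonist) for κ. The method follows an earlier protocol.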

[1] = target: T1, Kappa-type opioid receptor (Cavia porcellus, UniProt P41144); assay: Binding affinity towards Opioid receptor kappa 1 in guinea pig brain membranes using [3H]U-69593 as radioligand; type: cell membranes, Membrane; summary of the method: as §1
T1 sequence (P41144 whole entry): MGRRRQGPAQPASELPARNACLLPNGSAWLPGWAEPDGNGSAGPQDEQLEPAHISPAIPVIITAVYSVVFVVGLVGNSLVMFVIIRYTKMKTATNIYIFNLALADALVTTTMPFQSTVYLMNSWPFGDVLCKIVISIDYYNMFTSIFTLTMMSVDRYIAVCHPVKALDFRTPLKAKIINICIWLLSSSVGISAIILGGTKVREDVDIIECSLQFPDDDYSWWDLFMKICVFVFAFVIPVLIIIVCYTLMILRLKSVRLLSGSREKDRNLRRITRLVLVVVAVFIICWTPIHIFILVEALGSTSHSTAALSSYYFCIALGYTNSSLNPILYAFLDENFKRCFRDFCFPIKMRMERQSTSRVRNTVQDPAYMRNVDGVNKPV

[2] = target: Opioid receptors; delta & kappa (Homo sapiens) (UniProt P41145+P41143); assay: Selectivity ratio of kappa opioid receptor to that of delta opioid receptor in guinea pig brain membranes; type: cell membranes; details: Cavia porcellus; target entry is the homologue from another species
Chain of Opioid receptors; delta & kappa (Homo sapiens) (P41143 whole entry, looked up): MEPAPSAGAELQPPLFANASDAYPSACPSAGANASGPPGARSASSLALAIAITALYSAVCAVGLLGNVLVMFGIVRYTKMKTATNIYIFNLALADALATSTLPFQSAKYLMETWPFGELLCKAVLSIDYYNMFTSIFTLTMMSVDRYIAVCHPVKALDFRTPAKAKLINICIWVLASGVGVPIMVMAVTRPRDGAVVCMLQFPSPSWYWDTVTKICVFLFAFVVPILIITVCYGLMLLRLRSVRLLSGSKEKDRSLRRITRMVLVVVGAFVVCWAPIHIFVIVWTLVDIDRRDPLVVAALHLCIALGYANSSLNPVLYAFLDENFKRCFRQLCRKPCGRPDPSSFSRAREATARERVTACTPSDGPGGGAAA
Chain of Opioid receptors; delta & kappa (Homo sapiens) (P41145 whole entry, looked up): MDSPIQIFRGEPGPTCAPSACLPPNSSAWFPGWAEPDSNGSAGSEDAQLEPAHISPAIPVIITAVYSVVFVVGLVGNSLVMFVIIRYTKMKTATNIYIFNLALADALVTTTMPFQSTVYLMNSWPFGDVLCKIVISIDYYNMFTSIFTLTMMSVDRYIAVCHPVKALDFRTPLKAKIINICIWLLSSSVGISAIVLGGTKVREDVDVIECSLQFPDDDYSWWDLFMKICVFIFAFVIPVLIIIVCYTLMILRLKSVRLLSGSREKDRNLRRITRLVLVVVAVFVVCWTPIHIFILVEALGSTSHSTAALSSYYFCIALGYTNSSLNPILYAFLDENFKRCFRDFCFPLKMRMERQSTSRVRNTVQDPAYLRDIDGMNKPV

[3] = target: Opioid receptors; mu & kappa (Homo sapiens) (UniProt P41145+P35372); assay: Selectivity ratio of kappa opioid receptor to that of mu opioid receptor in guinea pig brain membranes; type: cell membranes; details: Cavia porcellus; target entry is the homologue from another species
Chain of Opioid receptors; mu & kappa (Homo sapiens) (P35372 whole entry, looked up): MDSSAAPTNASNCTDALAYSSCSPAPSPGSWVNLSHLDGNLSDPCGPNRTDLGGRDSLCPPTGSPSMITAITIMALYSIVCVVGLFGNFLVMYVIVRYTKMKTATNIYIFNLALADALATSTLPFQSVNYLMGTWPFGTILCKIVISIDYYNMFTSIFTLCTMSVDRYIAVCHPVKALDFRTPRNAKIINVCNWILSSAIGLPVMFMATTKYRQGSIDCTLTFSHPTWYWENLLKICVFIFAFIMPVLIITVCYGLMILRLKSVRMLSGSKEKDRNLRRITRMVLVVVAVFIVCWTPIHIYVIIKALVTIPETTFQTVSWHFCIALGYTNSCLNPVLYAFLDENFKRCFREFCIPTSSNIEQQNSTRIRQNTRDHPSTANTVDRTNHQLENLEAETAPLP
Chain of Opioid receptors; mu & kappa (Homo sapiens) (P41145 whole entry, looked up): as the sequence (P41145 whole entry, looked up) above

[4] = target: T1, Kappa-type opioid receptor; assay: Binding affinity towards guinea pig Opioid receptor kappa 1 using radioligand [3H]U-69593; summary of the method: as §1
[5] = Binding affinity towards Opioid receptor delta 1 in guinea pig brain membranes using [3H]naltrindole as radioligand

For `CCOCCN1CC[C@]23CCCC[C@H]2[C@H]1Cc1cc(O)ccc13`, the Ki (Mu-type opioid receptor) was 0.26 nM, the Ki [1] was 0.33 nM and the Selectivity [2] was 16. For the same compound, the Selectivity [3] was 0.8.

Work on `O=C(CCN1CC[C@]23CCCC[C@H]2[C@H]1Cc1cc(O)ccc13)c1ccccc1` yielded a Ki (Mu-type opioid receptor) of 0.43 nM, a Ki [4] of 9.9 nM and a Selectivity [2] of 2. It also gave a Selectivity [3] of 0.04.

`Oc1ccc2c(c1)C[C@@H]1[C@@H]3CCCC[C@]23CCN1CCC(O)c1ccccc1` (some centres undefined) gave a Ki (Mu-type opioid receptor) of 21 nM, a Ki [4] of 57 nM and a Selectivity [2] of 2. It also gave a Selectivity [3] of 0.4.

In the case of `N#CCCN1CC[C@]23CCCC[C@H]2[C@H]1Cc1cc(O)ccc13`, the Ki (Mu-type opioid receptor) is reported as 0.33 nM, the Ki [4] is reported as 0.23 nM and the Selectivity [2] is reported as 11. For the same compound, the Selectivity [3] was 1.4.

For `O=C(CCN1CC[C@]23CCCC[C@H]2[C@H]1Cc1cc(O)ccc13)c1ccco1`, the Ki (Mu-type opioid receptor) was 0.28 nM, the Ki [4] was 7.9 nM and the Selectivity [2] was 5. For the same compound, the Selectivity [3] was 0.035.

Compound `Oc1ccc2c(c1)C[C@@H]1[C@@H]3CCCC[C@]23CCN1Cc1ccco1` has a Ki (Mu-type opioid receptor) of 0.54 nM, a Ki [4] of 0.13 nM and a Selectivity [2] of 65. For the same compound, the Selectivity [3] was 4.

`Oc1ccc2c(c1)C[C@@H]1[C@@H]3CCCC[C@]23CCN1CC=CI` gave a Ki (Mu-type opioid receptor) of 0.42 nM, a Ki [4] of 0.65 nM and a Selectivity [2] of 51. The Selectivity [3] was 0.6.

For `COCCN1CC[C@]23CCCC[C@H]2[C@H]1Cc1cc(O)ccc13`, the Ki (Mu-type opioid receptor) was 0.11 nM, the Ki [4] was 0.094 nM and the Selectivity [2] was 6. It also gave a Selectivity [3] of 1.

Work on `Oc1ccc2c(c1)C[C@@H]1[C@@H]3CCCC[C@]23CCN1CCOc1ccccc1` yielded a Ki (Mu-type opioid receptor) of 0.92 nM, a Ki [4] of 15 nM and a Selectivity [2] of 2. The Selectivity [3] was 0.06.

For `C#CCN1CC[C@]23CCCC[C@H]2[C@H]1Cc1ccc(O)cc13`, the Ki (Mu-type opioid receptor) was 0.0032 nM, the Ki [4] was 0.003 nM and the Selectivity [2] was 210. For the same compound, the Selectivity [3] was 1.

For `CN1CC[C@]23CCCC[C@H]2[C@H]1Cc1ccc(O)cc13` [LEVORPHANOL], the Selectivity [2] was 2, the Selectivity [3] was 0.09 and the Ki [5] was 4.2 nM.

With `Oc1ccc2c(c1)C[C@@H]1[C@@H]3CCCCC23CCN1CC1CCCC1` the Ki (Mu-type opioid receptor) was 0.96 nM, the Ki [1] was 0.21 nM and the Selectivity [2] was 33. It also gave a Selectivity [3] of 5.

For `Oc1ccc2c(c1)C[C@@H]1[C@@H]3CCCC[C@]23CCN1Cc1ccccc1`, the Ki (Mu-type opioid receptor) was 20 nM, the Ki [4] was 1.9 nM and the Selectivity [2] was 220. It also gave a Selectivity [3] of 11.

In the case of `Oc1ccc2c(c1)[C@@]13CCCC[C@H]1[C@@H](C2)N(CC1CC1)CC3` [CYCLORPHAN], the Ki [5] is reported as 0.22 nM.

Work on `Oc1ccc2c(c1)[C@@]13CCCC[C@H]1[C@@H](C2)N(CC1CCC1)CC3` [BUTORPHAN] yielded a Ki [1] of 0.07 nM, a Selectivity [2] of 18 and a Selectivity [3] of 2. The Ki [5] was 1.3 nM.

`O=C(CCN1CC[C@]23CCCC[C@H]2[C@H]1Cc1cc(O)ccc13)c1cccs1` showed a Ki (Mu-type opioid receptor) of 0.27 nM, a Ki [4] of 4.5 nM and a Selectivity [2] of 2. It also gave a Selectivity [3] of 0.06.

`Oc1ccc2c(c1)C[C@@H]1[C@@H]3CCCC[C@]23CCN1C/C=C/I` showed a Ki (Mu-type opioid receptor) of 0.0048 nM, a Ki [4] of 0.037 nM and a Selectivity [2] of 730. It also gave a Selectivity [3] of 0.13.

With `Oc1ccc2c(c1)C[C@@H]1[C@@H]3CCCC[C@]23CCN1CCC(O)c1cccs1` (some centres undefined) the Ki (Mu-type opioid receptor) was 4.1 nM, the Ki [4] was 25 nM and the Selectivity [2] was 4. It also gave a Selectivity [3] of 0.2.

For `C=CCN1CC[C@]23CCCC[C@H]2[C@H]1Cc1cc(O)ccc13`, the Ki (Mu-type opioid receptor) was 0.34 nM, the Ki [4] was 0.16 nM and the Selectivity [2] was 26. For the same compound, the Selectivity [3] was 2.

`CC(C)CN1CC[C@]23CCCC[C@H]2[C@H]1Cc1cc(O)ccc13` gave a Ki (Mu-type opioid receptor) of 0.54 nM, a Ki [1] of 0.16 nM and a Selectivity [2] of 35. For the same compound, the Selectivity [3] was 3.

Compound `Oc1ccc2c(c1)C[C@@H]1[C@@H]3CCCC[C@]23CCN1CCc1ccccc1` has a Ki (Mu-type opioid receptor) of 0.12 nM, a Ki [4] of 1.3 nM and a Selectivity [2] of 2. The Selectivity [3] was 0.092.

In the case of `Oc1ccc2c(c1)C[C@@H]1[C@@H]3CCCCC23CCN1CC1CCCCC1`, the Ki (Mu-type opioid receptor) is reported as 18 nM, the Ki [1] is reported as 1.5 nM and the Selectivity [2] is reported as 46. It also gave a Selectivity [3] of 12.

In the case of `Oc1ccc2c(c1)C[C@@H]1[C@@H]3CCCCC23CCN1Cc1cccs1`, the Ki (Mu-type opioid receptor) is reported as 1.5 nM, the Ki [4] is reported as 0.32 nM and the Selectivity [2] is reported as 160. For the same compound, the Selectivity [3] was 5.

Compound `Oc1ccc2c(c1)C[C@@H]1[C@@H]3CCCC[C@]23CCN1CCC(F)(F)F` has a Ki (Mu-type opioid receptor) of 2.3 nM, a Ki [4] of 1.3 nM and a Selectivity [2] of 21. The Selectivity [3] was 2.

With `Oc1ccc2c(c1)C[C@@H]1[C@@H]3CCCC[C@]23CCN1CCCF` the Ki (Mu-type opioid receptor) was 0.18 nM, the Ki [1] was 0.083 nM and the Selectivity [2] was 10. For the same compound, the Selectivity [3] was 2.

With `N#CCCCN1CC[C@]23CCCC[C@H]2[C@H]1Cc1cc(O)ccc13` the Ki (Mu-type opioid receptor) was 0.16 nM, the Ki [4] was 0.38 nM and the Selectivity [2] was 8. It also gave a Selectivity [3] of 0.42.

Work on `Oc1ccc2c(c1)C[C@@H]1[C@@H]3CCCC[C@]23CCN1CCC(O)c1ccco1` (some centres undefined) yielded a Ki (Mu-type opioid receptor) of 4.2 nM, a Ki [4] of 12 nM and a Selectivity [2] of 2. For the same compound, the Selectivity [3] was 0.35.
